High-throughput results (PubChem BioAssay)
Shown are actives, neighbours in structure and some others; about 3.1% of the full set was active somewhere.
LEDGF integ inh = blocks HIV-1 LEDGF/p75-dependent DNA integration; TR-FRET IN-LEDGF/p75 DNA integration, Eu/Cy5; hit rate 0.64% among 370,000; inhibition, % at 3.7 µM;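 active = inhibition above the screen-wide mean plus 3 SD, cut at about 13% in these data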;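 note: signal is the Cy5 over europium emission ratio at 671 and 618 nm; 0% = plate median of compound wells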
MBD2 DNA inh = MBD2-methylated oligo binding inhibition | inhibition, % at 4.4 µM | TR-FRET, MBD2 binding to methylated oligonucleotide | hit rate 0.31% among 370,000; in the data active = inhibition above about 13%
rCAG binder = r(CAG) repeat RNA binding. TO-PRO-1 dye displacement fluorescence. inhibition, % at 3 µM. hit rate 1.3% among 370,000;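 active = inhibition above the plate cutoff, the mean of all test compounds on that plate plus 3 SD, cut at about 35% in these data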;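 note: 0% = DMSO alone and 100% = 100 µM mitoxantrone as full dye displacement; higher means more dye released from RNA so lower well fluorescence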
ATG4B inh = inhibitors of human ATG4B cysteine protease. ATG4B cleavage of LC3-PLA2, NBD-HPC fluorescence, 1 h. hit rate 0.51% among 340,000. inhibition, % at 8.33 µM; in the data active = inhibition above about 40%
Target sequence (Q9Y4P1 whole entry, looked up): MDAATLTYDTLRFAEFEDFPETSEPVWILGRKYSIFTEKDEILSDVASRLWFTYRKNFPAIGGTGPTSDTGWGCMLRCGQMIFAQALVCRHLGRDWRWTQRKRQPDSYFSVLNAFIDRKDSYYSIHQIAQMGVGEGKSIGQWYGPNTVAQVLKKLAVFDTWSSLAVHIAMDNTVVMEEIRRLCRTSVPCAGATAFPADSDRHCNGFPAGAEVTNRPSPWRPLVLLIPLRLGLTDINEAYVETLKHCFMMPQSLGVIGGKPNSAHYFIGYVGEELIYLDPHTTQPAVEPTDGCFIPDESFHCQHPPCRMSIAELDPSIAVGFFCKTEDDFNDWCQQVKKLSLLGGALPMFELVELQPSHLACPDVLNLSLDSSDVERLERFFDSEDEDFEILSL
CSN inh = CSN deneddylation inhibition. Q92905. Purified CSN, SCF-Nedd8-OG deneddylation, fluorescence polarization. inhibition, % at 12.5 µM. hit rate 0.38% among 360,000. AID 651999;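 active = pattern-corrected inhibition above about 35%, with an unprinted fluorescence ratio check between 0.5 and 1.5, limit read from the data, passing the limit was not always enough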;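 note: 0% = enzyme with substrate and 100% = substrate without enzyme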
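Material: purified human Csn5 enzyme expressed in HEK293T cells / Medium: Tris buffer pH 7.5, NaCl, DTT, Tween-20, trehalose, ovalbumin / Compound dosing: 12.5 µM single point / Schedule: 90 min incubation of compound, enzyme and substrate at room temperature / Signal: fluorescence polarization of the substrate / Control set: no-enzyme wells high, enzyme-with-substrate wells low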
UHRF1 MBD2 ctr = blocks human UHRF1 binding to methylated DNA | UHRF1 binding to methylated oligo, TR-FRET | inhibition, % at 4.4 µM | hit rate 0.75% among 370,000 | AID 687016;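 note: UHRF1 SRA domain binding a hemimethylated CpG hairpin DNA probe; 0% = median of test compound wells and 100% = reference inhibitor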
UHRF1 DNA bind = inhibits human UHRF1 binding to methylated oligonucleotide, MBD2 counter-screen; TR-FRET; hit rate 25% among 1,000; shares compounds with MBD2 DNA inh; AID 720530; inhibition, % at 4.4 µM;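 note: UHRF1 SRA domain binding a labeled hemimethylated CpG hairpin DNA; 0% = vehicle only and 100% = reference inhibitor with vehicle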
MBD2 DBD conf = confirmation of human MBD2-DBD methylated oligonucleotide binding inhibitors; TR-FRET MBD2-DBD binding to methylated oligonucleotide; shares compounds with MBD2 DNA inh; AID 720531; hit rate 26% among 1,000; inhibition, % at 4.4 µM; in the data active = inhibition above about 14%
* hit, by the source's call; · = no result given. Cut-off read from the data, not from the text of the source, unless noted: active = inhibition above about 21%; inactive = the rest.

SMILES	LEDGF integ inh	MBD2 DNA inh	rCAG binder	ATG4B inh	CSN inh	UHRF1 MBD2 ctr	UHRF1 DNA bind	MBD2 DBD conf
O=C(COC(=O)CCCNC(=O)c1ccc(Cl)cc1)Nc1ccc(Br)cc1	3	13*	0	7	7	23*	2	2
CCOc1ccc(C2SCC(=O)N2c2c(C)n(C)n(-c3ccccc3)c2=O)cc1 (stereo unspecified)	-5	16*	-2	-8	-2	6	10	3
O=C(c1cc(COc2ccc(F)cc2F)on1)N1CCCC(c2ccccc2)C1 (stereo unspecified)	5	15*	0	4	-5	25*	4	2
COc1ccc(/C=C(\C#N)C(=O)N2CCOCC2)cc1Br	-1	41*	1	-1	-2	1	4	2
COCCCNC(=O)C[C@H]1C[C@@]2(C(=O)OC)C(=C[C@H](C(C)C)O[C@@H]2C2CC2)N(Cc2ccco2)C1=O	-1	-5	-3	·	·	0	·	·
COc1ccc2c(c1)CNC2CS(=O)(=O)NCC(C)C (stereo unspecified)	8	-2	7	·	·	-4	·	·
CN(C)/C=C1\N=C(c2cccs2)OC1=O	-2	-1	2	-1	-5	-4	·	·
Cc1ccc(S(=O)(=O)n2cnc3cc([N+](=O)[O-])ccc32)cc1C	3	14*	4	-5	-1	1	6	4
C=C(C)Cn1c(COc2ccccc2)nnc1SCC(=O)O	2	15*	0	-2	-3	0	4	3
COc1ccc(C)cc1NC(=O)C1CCN(C(=O)c2ccco2)CC1	3	14*	-6	-11	0	-2	9	3
O=C1OCC(c2ccccc2)=C1c1ccccc1	4	22*	7	-1	3	21*	36*	38*
CCN(CC)S(=O)(=O)c1ccc(N2CCOCC2)c(NC(=O)c2ccc(C#N)cc2)c1	0	14*	3	-2	1	25*	9	5
C[C@@H]1CC[C@@]23COC(=O)C2=CCC[C@@H]3[C@@]1(C)CC/C(=C/CO)CO	2	5	-2	-14	-4	5	·	·
CCCCCCOC(=O)Cc1c(C)nc(-c2ccccc2)[nH]c1=O	-4	13*	-1	-7	-3	15	3	2
C=CCN(C(=O)[C@@H](C1CC1)[C@@H](O)c1ccc2ccccc2c1)c1ccccc1	-1	0	-1	·	·	-2	·	·
Cc1cc(C)n2nc(-c3ccc(F)cc3)cc2n1	-4	28*	0	·	-1	-1	7	3
CC(C)n1cc(/C=C2\NC(=O)N(c3cccc(Cl)c3)C2=O)c2ccccc21	-3	1	7	-15	4	3	·	·
Cc1ccc2nc(C(C)(C)C)c(Cc3ccccc3C(F)(F)F)n2c1	0	15*	0	·	2	21*	8	7
COc1cc(NS(=O)(=O)c2ccc(NS(=O)(=O)c3ccccc3)cc2)nc(OC)n1	-3	5	0	4	-4	-2	·	·
C/C(=N/NC(=O)c1ccco1)c1ccc(NC(=O)c2ccc(F)cc2)cc1	-1	14*	-4	-6	0	7	0	2
Cc1ccc(OCC(=O)c2c(N)n(C)c(=O)n(C)c2=O)c([N+](=O)[O-])n1	12	19*	13	-1	26	23*	35*	17*
CCN(CC)c1ccc(C=C2C(=O)OC3(CCCCC3)OC2=O)cc1	-4	1	-4	7	26	4	·	·
O=C1C=C(c2ccc(C(=O)O)cc2)C[C@@H](c2ccc3c(c2)OCO3)C1	3	16*	18	-2	-1	17	14	8
CC(Oc1ccc2c(-c3ccccc3)cc(=O)oc2c1)C(=O)NC(Cc1c[nH]c2ccc(O)cc12)C(=O)O (stereo unspecified)	0	1	33	0	-2	0	·	·
